Results taken from ChEMBL document CHEMBL5724801, “EUbOPEN Chemogenomics Library - Multiplex” (2024).
Several values for one entry are separate records, joined by “and”; a condition that tells them apart may be missing. Equal entries are not always repeated.

Test system: HEK-293T
Experiment: Multiplex assay against HEK293T
Assay type: toxicity, cell-based
Settings: human
How it was run: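 With compound added, live cells were imaged on a CQ1 microscope at 37°C and 5% CO2; staining with Hoechst33342, BioTracker Green Microtubule Cytoskeleton Dye, MitoTracker Red and Annexin V Alexa Fluor 680 had been done at seeding. The CellPathfinder machine-learning gating scheme split cells into Hoechst high-intensity objects or normal cells, normal cells into healthy, pyknosed or fragmented nuclei, and pyknosed cells into mitotic or apoptotic. The tubulin, mitochondrial-mass and membrane-permeability phenotypes are per cents of healthy-nucleus cells.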

[1] = 12 h, 1 µM, compound concentration 1 uM
[2] = 12 h, 10 µM, compound concentration 10 uM
[3] = 24 h, 1 µM, compound concentration 1 uM
[4] = 24 h, 10 µM, compound concentration 10 uM
[5] = 48 h, 1 µM, compound concentration 1 uM
[6] = 48 h, 10 µM, compound concentration 10 uM

SMILES: CC(C)c1noc(N2CCC(COc3ccc(-c4ccc(S(C)(=O)=O)cc4)nc3)CC2)n1 [GSK-1292263]
- Population Apoptotic (%) [1]: 37% and 25%
- Population Fragmented Nuclei (%) [1]: 8% and 6%
- Population Healthy Nuclei (%) [1]: 78% and 86%
- Population Hoechst High Intensity Objects (%) [1]: 5% and 6%
- Population Membrane Permeable-Phenotype (%) [1]: 0%
- Population Mitochondria Different-Phenotype (%) [1]: 42% and 53%
- Population Mitotic Cells (%) [1]: 62% and 74%
- Population Normal (%) [1]: 94% and 93%
- Population Pyknosed Nuclei (%) [1]: 12% and 7%
- Population Tubulin-Different-Phenotype (%) [1]: 32% and 13%
- Total Cell Count [1]: 440 and 522
- Population Apoptotic (%) [2]: 50% and 43%
- Population Fragmented Nuclei (%) [2]: 6% and 7%
- Population Healthy Nuclei (%) [2]: 71% and 78%
- Population Hoechst High Intensity Objects (%) [2]: 13% and 16%
- Population Membrane Permeable-Phenotype (%) [2]: 0%
- Population Mitochondria Different-Phenotype (%) [2]: 69% and 77%
- Population Mitotic Cells (%) [2]: 50% and 56%
- Population Normal (%) [2]: 86% and 83%
- Population Pyknosed Nuclei (%) [2]: 22% and 13%
- Population Tubulin-Different-Phenotype (%) [2]: 55% and 40%
- Total Cell Count [2]: 311 and 279
- Population Apoptotic (%) [3]: 23% and 25%
- Population Fragmented Nuclei (%) [3]: 8% and 7%
- Population Healthy Nuclei (%) [3]: 78% and 82%
- Population Hoechst High Intensity Objects (%) [3]: 5% and 3%
- Population Membrane Permeable-Phenotype (%) [3]: 0%
- Population Mitochondria Different-Phenotype (%) [3]: 27% and 29%
- Population Mitotic Cells (%) [3]: 76% and 74%
- Population Normal (%) [3]: 94% and 96%
- Population Pyknosed Nuclei (%) [3]: 12% and 9%
- Population Tubulin-Different-Phenotype (%) [3]: 25% and 9%
- Total Cell Count [3]: 545 and 608
- Population Apoptotic (%) [4]: 64% and 46%
- Population Fragmented Nuclei (%) [4]: 8% and 11%
- Population Healthy Nuclei (%) [4]: 79% and 74%
- Population Hoechst High Intensity Objects (%) [4]: 8% and 10%
- Population Membrane Permeable-Phenotype (%) [4]: 0%
- Population Mitochondria Different-Phenotype (%) [4]: 58% and 59%
- Population Mitotic Cells (%) [4]: 35% and 53%
- Population Normal (%) [4]: 91% and 89%
- Population Pyknosed Nuclei (%) [4]: 12% and 13%
- Population Tubulin-Different-Phenotype (%) [4]: 49% and 28%
- Total Cell Count [4]: 384 and 354
- Population Apoptotic (%) [5]: 22% and 23%
- Population Fragmented Nuclei (%) [5]: 10%
- Population Healthy Nuclei (%) [5]: 81% and 83%
- Population Hoechst High Intensity Objects (%) [5]: 3% and 1%
- Population Membrane Permeable-Phenotype (%) [5]: 1%
- Population Mitochondria Different-Phenotype (%) [5]: 23% and 14%
- Population Mitotic Cells (%) [5]: 77% and 76%
- Population Normal (%) [5]: 96% and 98%
- Population Pyknosed Nuclei (%) [5]: 8% and 5%
- Population Tubulin-Different-Phenotype (%) [5]: 14% and 10%
- Total Cell Count [5]: 865 and 882
- Population Apoptotic (%) [6]: 32% and 30%
- Population Fragmented Nuclei (%) [6]: 10% and 13%
- Population Healthy Nuclei (%) [6]: 79% and 78%
- Population Hoechst High Intensity Objects (%) [6]: 10% and 5%
- Population Membrane Permeable-Phenotype (%) [6]: 0%
- Population Mitochondria Different-Phenotype (%) [6]: 50% and 37%
- Population Mitotic Cells (%) [6]: 67% and 69%
- Population Normal (%) [6]: 89% and 94%
- Population Pyknosed Nuclei (%) [6]: 9% and 8%
- Population Tubulin-Different-Phenotype (%) [6]: 28% and 18%
- Total Cell Count [6]: 506 and 595

SMILES: O=S(=O)(c1ccccc1)c1cnc2c(N3CCNCC3)cccc2c1 [INTEPIRDINE]
- Population Apoptotic (%) [1]: 40% and 50%
- Population Fragmented Nuclei (%) [1]: 7%
- Population Healthy Nuclei (%) [1]: 80% and 74%
- Population Hoechst High Intensity Objects (%) [1]: 7% and 10%
- Population Membrane Permeable-Phenotype (%) [1]: 0%
- Population Mitochondria Different-Phenotype (%) [1]: 54% and 69%
- Population Mitotic Cells (%) [1]: 60% and 50%
- Population Normal (%) [1]: 92% and 89%
- Population Pyknosed Nuclei (%) [1]: 12% and 17%
- Population Tubulin-Different-Phenotype (%) [1]: 43% and 23%
- Total Cell Count [1]: 403 and 336
- Population Apoptotic (%) [2]: 51% and 46%
- Population Fragmented Nuclei (%) [2]: 8% and 4%
- Population Healthy Nuclei (%) [2]: 72% and 79%
- Population Hoechst High Intensity Objects (%) [2]: 10% and 7%
- Population Membrane Permeable-Phenotype (%) [2]: 0%
- Population Mitochondria Different-Phenotype (%) [2]: 70% and 76%
- Population Mitotic Cells (%) [2]: 48% and 53%
- Population Normal (%) [2]: 89% and 92%
- Population Pyknosed Nuclei (%) [2]: 18% and 15%
- Population Tubulin-Different-Phenotype (%) [2]: 58% and 50%
- Total Cell Count [2]: 326 and 349
- Population Apoptotic (%) [3]: 28% and 58%
- Population Fragmented Nuclei (%) [3]: 6% and 7%
- Population Healthy Nuclei (%) [3]: 80% and 85%
- Population Hoechst High Intensity Objects (%) [3]: 5%
- Population Membrane Permeable-Phenotype (%) [3]: 0%
- Population Mitochondria Different-Phenotype (%) [3]: 35% and 43%
- Population Mitotic Cells (%) [3]: 71% and 41%
- Population Normal (%) [3]: 94%
- Population Pyknosed Nuclei (%) [3]: 12% and 7%
- Population Tubulin-Different-Phenotype (%) [3]: 26% and 14%
- Total Cell Count [3]: 530 and 416
- Population Apoptotic (%) [4]: 52% and 51%
- Population Fragmented Nuclei (%) [4]: 11% and 9%
- Population Healthy Nuclei (%) [4]: 75% and 82%
- Population Hoechst High Intensity Objects (%) [4]: 6% and 4%
- Population Membrane Permeable-Phenotype (%) [4]: 0%
- Population Mitochondria Different-Phenotype (%) [4]: 50% and 61%
- Population Mitotic Cells (%) [4]: 47% and 48%
- Population Normal (%) [4]: 93% and 95%
- Population Pyknosed Nuclei (%) [4]: 12% and 8%
- Population Tubulin-Different-Phenotype (%) [4]: 33% and 42%
- Total Cell Count [4]: 439 and 458
- Population Apoptotic (%) [5]: 17% and 25%
- Population Fragmented Nuclei (%) [5]: 12% and 13%
- Population Healthy Nuclei (%) [5]: 80% and 79%
- Population Hoechst High Intensity Objects (%) [5]: 4% and 3%
- Population Membrane Permeable-Phenotype (%) [5]: 1% and 0%
- Population Mitochondria Different-Phenotype (%) [5]: 25% and 26%
- Population Mitotic Cells (%) [5]: 82% and 75%
- Population Normal (%) [5]: 95% and 96%
- Population Pyknosed Nuclei (%) [5]: 7% and 6%
- Population Tubulin-Different-Phenotype (%) [5]: 16% and 12%
- Total Cell Count [5]: 866 and 641
- Population Apoptotic (%) [6]: 40% and 18%
- Population Fragmented Nuclei (%) [6]: 14% and 11%
- Population Healthy Nuclei (%) [6]: 75% and 82%
- Population Hoechst High Intensity Objects (%) [6]: 4%
- Population Membrane Permeable-Phenotype (%) [6]: 0%
- Population Mitochondria Different-Phenotype (%) [6]: 45% and 38%
- Population Mitotic Cells (%) [6]: 59% and 81%
- Population Normal (%) [6]: 95%
- Population Pyknosed Nuclei (%) [6]: 10% and 5%
- Population Tubulin-Different-Phenotype (%) [6]: 30% and 27%
- Total Cell Count [6]: 606 and 673

SMILES: C=C(C)[C@H]1CN[C@H](C(=O)O)[C@H]1CC(=O)O [KAINIC ACID]
- Population Apoptotic (%) [1]: 11.5% and 6.48%
- Population Fragmented Nuclei (%) [1]: 2.06% and 6.54%
- Population Healthy Nuclei (%) [1]: 64.6% and 22.88%
- Population Hoechst High Intensity Objects (%) [1]: 0%
- Population Membrane Permeable-Phenotype (%) [1]: 0.91% and 0%
- Population Mitochondria Different-Phenotype (%) [1]: 37.44% and 14.29%
- Population Mitotic Cells (%) [1]: 88.5% and 93.52%
- Population Normal (%) [1]: 100%
- Population Pyknosed Nuclei (%) [1]: 33.33% and 70.59%
- Total Cell Count [1]: 339 and 153
- Population Apoptotic (%) [2]: 12.5% and 13.33%
- Population Fragmented Nuclei (%) [2]: 12.27% and 2.55%
- Population Hoechst High Intensity Objects (%) [2]: 0.26% and 0%
- Population Membrane Permeable-Phenotype (%) [2]: 0%
- Population Mitochondria Different-Phenotype (%) [2]: 22.58% and 24.24%
- Population Mitotic Cells (%) [2]: 87.5% and 86.67%
- Population Normal (%) [2]: 99.74% and 100%
- Total Cell Count [2]: 384 and 157
- Population Apoptotic (%) [3]: 14% and 18.07%
- Population Fragmented Nuclei (%) [3]: 2.44% and 4.97%
- Population Healthy Nuclei (%) [3]: 77.19% and 43.48%
- Population Hoechst High Intensity Objects (%) [3]: 0%
- Population Membrane Permeable-Phenotype (%) [3]: 0.79% and 1.43%
- Population Mitochondria Different-Phenotype (%) [3]: 12.14% and 7.14%
- Population Mitotic Cells (%) [3]: 86% and 81.93%
- Population Normal (%) [3]: 100%
- Population Pyknosed Nuclei (%) [3]: 20.37% and 51.55%
- Population Tubulin-Different-Phenotype (%) [3]: 8.97% and 5.71%
- Population Apoptotic (%) [4]: 9.33% and 14.16%
- Population Fragmented Nuclei (%) [4]: 9.95% and 0%
- Population Healthy Nuclei (%) [4]: 77.19% and 40.84%
- Population Hoechst High Intensity Objects (%) [4]: 0%
- Population Membrane Permeable-Phenotype (%) [4]: 0.22% and 0%
- Population Mitochondria Different-Phenotype (%) [4]: 11.33% and 7.69%
- Population Mitotic Cells (%) [4]: 90.67% and 85.84%
- Population Normal (%) [4]: 100%
- Population Tubulin-Different-Phenotype (%) [4]: 4.89% and 1.28%
- Population Apoptotic (%) [5]: 7.41% and 12.12%
- Population Fragmented Nuclei (%) [5]: 6.01% and 2.75%
- Population Healthy Nuclei (%) [5]: 85.97% and 71.37%
- Population Hoechst High Intensity Objects (%) [5]: 0.07% and 0%
- Population Membrane Permeable-Phenotype (%) [5]: 5.09% and 4.4%
- Population Mitochondria Different-Phenotype (%) [5]: 10.62% and 17.03%
- Population Mitotic Cells (%) [5]: 92.59% and 87.88%
- Population Normal (%) [5]: 99.93% and 100%
- Population Apoptotic (%) [6]: 13.71% and 22.5%
- Population Fragmented Nuclei (%) [6]: 7.14% and 1.13%
- Population Healthy Nuclei (%) [6]: 83.02% and 68.8%
- Population Hoechst High Intensity Objects (%) [6]: 0% and 0.75%
- Population Membrane Permeable-Phenotype (%) [6]: 4.88% and 2.19%
- Population Mitochondria Different-Phenotype (%) [6]: 10.71% and 14.75%
- Population Mitotic Cells (%) [6]: 86.29% and 77.5%
- Population Normal (%) [6]: 100% and 99.25%
